Results reported in ChEMBL document CHEMBL5038617, “1,2,4-Triazole-3-thione compounds with a 4-ethyl alkyl/aryl sulfide substituent are broad-spectrum metallo-β-lactamase inhibitors with re-sensitization activity” (Eur J Med Chem, 2021).

Assays:
[1] = Inhibition of bacterial Metallo-beta-lactamase VIM-4 (unknown origin) assessed as substrate hydrolysis using meropenem as substrate by UV-visible spectrometry analysis; design: species or system Bacteria
Method in brief: (§1)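 Purified MBL enzyme at 1–70 nM final, in 50 mM HEPES pH 7.5 at 30 °C with 0.5% DMSO. Reporter substrate 150 µM imipenem or meropenem; hydrolysis read at 300 nm. […] Ki measured when inhibition exceeded 75%, by competitive-model v0/vi vs [I] slope or Dixon plot. Some runs used 10 min enzyme–inhibitor preincubation. Triplicate.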

Bacteria [2] = assay: Inhibition of bacterial Metallo-beta-lactamase IMP-1 (unknown origin) assessed as substrate hydrolysis at 100 uM using meropenem as substrate by UV-visible spectrometry analysis; method in brief: as §1
Klebsiella pneumoniae [3] = assay: Synergistic antibacterial activity against Klebsiella pneumonia 7023 clinical isolate strain producing Metallo-beta-lactamase VIM-1 assessed as meropenem MIC in presence of meropenem incubated for 24 hrs by broth microdilution method; format: functional
Method in brief: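 CLSI broth microdilution in Mueller-Hinton broth with 5 × 10^4 CFU/well. Meropenem two-fold serial dilutions tested with and without inhibitor fixed at 32 µg/mL, inhibitor added before antibiotic. DMSO ≤1%. […] Growth controls included. Triplicate.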

[4] = Inhibition of bacterial Metallo-beta-lactamase VIM-1 (unknown origin) assessed as substrate hydrolysis using meropenem as substrate by UV-visible spectrometry analysis; design: species or system Bacteria; method in brief: as §1
[5] = Inhibition of bacterial Metallo-beta-lactamase VIM-2 (unknown origin) assessed as substrate hydrolysis using meropenem as substrate by UV-visible spectrometry analysis; design: species or system Bacteria; method in brief: as §1
Bacteria [6] = assay: Inhibition of bacterial New Delhi metallo-beta-lactamase 1 (unknown origin) assessed as substrate hydrolysis at 100 uM using meropenem as substrate by UV-visible spectrometry analysis; method in brief: as §1
Klebsiella pneumoniae [7] = assay: Synergistic antibacterial activity against Klebsiella pneumonia VA 416/02 clinical isolate strain producing Metallo-beta-lactamase VIM-4 assessed as meropenem MIC in presence of meropenem incubated for 24 hrs by broth microdilution method; details: VA 416/02, 24 h
[8] = Inhibition of bacterial New Delhi metallo-beta-lactamase 1 (unknown origin) assessed as substrate hydrolysis using meropenem as substrate by UV-visible spectrometry analysis; design: species or system Bacteria; method in brief: as §1
[9] = Inhibition of bacterial Metallo-beta-lactamase IMP-1 (unknown origin) assessed as substrate hydrolysis using meropenem as substrate by UV-visible spectrometry analysis; design: species or system Bacteria; method in brief: as §1
Bacteria [10] = assay: Inhibition of bacterial Metallo-beta-lactamase VIM-2 (unknown origin) assessed as substrate hydrolysis at 100 uM using meropenem as substrate by UV-visible spectrometry analysis; method in brief: as §1
Bacteria [11] = assay: Inhibition of bacterial Metallo-beta-lactamase VIM-4 (unknown origin) assessed as substrate hydrolysis at 25 uM using meropenem as substrate by UV-visible spectrometry analysis; method in brief: as §1
Bacteria [12] = assay: Inhibition of bacterial Metallo-beta-lactamase VIM-1 (unknown origin) assessed as substrate hydrolysis at 25 uM using meropenem as substrate by UV-visible spectrometry analysis; method in brief: as §1
[13] = Cytotoxicity against human PBMC cells assessed as cell viability measured after 24 hrs by flowcytometry method; format: toxicity, cell-based; details: for IC50 at 24 h: human, PBMC cells
Method in brief: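 PBMC from four individual donors were isolated by density centrifugation, frozen, thawed and resuspended at 1.10e6/mL in RPMI with 10% FBS. Compound added from 20 mM DMSO stock by serial dilution in RPMI; final concentrations 500–7.8 µM, in duplicate. After 24 h, live cells counted by flow cytometry using FSC/SSC gating. IC50 calculated for each donor.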

HeLa = assay: Cytotoxicity against human HeLa cells assessed as LDH release measured after 24 hrs by CytoTox96 nonradioactive assay; format: functional, cell-based
Method in brief: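 HeLa cells (20,000/well) incubated 24 h at 37 °C, 5% CO2 in DMEM with 10% FBS, 4.5 mg/mL glucose and 2 mM L-glutamine, with compound up to 250 µM. LDH release measured. Medium-only control and Triton X-100 maximum-release control included. % cytotoxicity = 100 × sample/maximum release. IC50 taken as 50% cytotoxicity.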

Bacteria [14] = assay: Inhibition of bacterial Metallo-beta-lactamase IMP-1 (unknown origin) assessed as substrate hydrolysis at 25 uM using meropenem as substrate by UV-visible spectrometry analysis; method in brief: as §1
Bacteria [15] = assay: Inhibition of bacterial Metallo-beta-lactamase VIM-2 (unknown origin) assessed as substrate hydrolysis at 25 uM using meropenem as substrate by UV-visible spectrometry analysis; method in brief: as §1
Bacteria [16] = assay: Inhibition of bacterial Metallo-beta-lactamase VIM-1 (unknown origin) assessed as substrate hydrolysis at 100 uM using meropenem as substrate by UV-visible spectrometry analysis; method in brief: as §1
Bacteria [17] = assay: Inhibition of bacterial Metallo-beta-lactamase VIM-4 (unknown origin) assessed as substrate hydrolysis at 100 uM using meropenem as substrate by UV-visible spectrometry analysis; method in brief: as §1
A549 = assay: Cytotoxicity against human A549 cells assessed as cell viability measured after 48 hrs by RealTime-glo MT assay; format: functional, cell-based; details: A549, 48 h
Method in brief: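 A549 cells incubated up to 48 h in DMEM with varying compound concentrations. Viable cell number read by bioluminescent real-time viability assay (NanoLuc luciferase with cell-permeant prosubstrate). Viability expressed relative to DMSO-only control culture, and IC50 derived.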

SMILES	Ki [1] [nM]	inhibition (Bacteria [2]) [%]	MIC (Klebsiella pneumoniae [3]) [µg/mL]	Ki [4] [nM]	Ki [5] [nM]	inhibition (Bacteria [6]) [%]	MIC (Klebsiella pneumoniae [7]) [µg/mL]	Ki [8] [nM]	Ki [9] [nM]	other results
O=C(O)CCSCCn1c(-c2ccccc2)n[nH]c1=S	1980	67	2	1990	1910	59	1			
O=[N+]([O-])c1ccccc1CSCCn1c(-c2ccccc2)n[nH]c1=S	560	72	2	480	570		1	13200	19000	
O=C(O)CSCCn1c(-c2ccccc2)n[nH]c1=S	710	< 30	2	2360	810	40	4			
Fc1ccccc1CSCCn1c(-c2ccccc2)n[nH]c1=S	320		1	590	280		2	11900	12100	IC50 at 24 h [13]: 175000 nM; IC50 (HeLa): 165000 nM
Cc1nnc(SCCn2c(-c3ccccc3)n[nH]c2=S)s1	2950	< 30	2	2170		< 30	2			inhibition (Bacteria [10]): 56%
S=c1[nH]nc(-c2cccc(-c3ccccc3)c2)n1CCSCc1ccccc1	890		16			< 30	16			inhibition (Bacteria [14]): 21%; inhibition (Bacteria [15]): < 15%
Cc1ccccc1-c1n[nH]c(=S)n1CCSCc1ccccc1	500		4	400	800		2	13000	44000	IC50 (HeLa): 121000 nM
O=C(O)C(SCCn1c(-c2ccccc2)n[nH]c1=S)c1ccccc1 (stereo not drawn)	210	30	4	1650	190	40	2			
Cn1cccc1-c1n[nH]c(=S)n1CCSCc1ccccc1	250		2	230	340	75	1	28000	9040	IC50 ([13]; pbmc): Non-Toxic; IC50 (A549): > 250000 nM; IC50 (HeLa): > 250000 nM
S=c1[nH]nc(-c2ccccc2-c2ccccc2)n1CCSCc1ccccc1		35				< 30				inhibition (Bacteria [10]): < 30%
Nc1ccccc1SCCn1c(-c2ccccc2)n[nH]c1=S	410		4	470	1150		2	16300	22200	
S=c1[nH]nc(-c2ccccc2)n1CCSc1nc(-c2ccccc2)n[nH]1		32				< 30				inhibition (Bacteria [16]): < 30%; inhibition (Bacteria [10]): 44%; inhibition (Bacteria [17]): 52%
S=c1[nH]nc(-c2ccccc2)n1CCSCCc1ccccc1	430		2	460	1760		1	21100	17700	
S=c1[nH]nc(-c2ccccc2)n1CCCSc1ccccc1	4850	46	2	2980	1350	42	1			

More lines, main results first:

Ki [1] [nM]	inhibition (Bacteria [2]) [%]	MIC (Klebsiella pneumoniae [3]) [µg/mL]	Ki [4] [nM]	Ki [5] [nM]	inhibition (Bacteria [6]) [%]	MIC (Klebsiella pneumoniae [7]) [µg/mL]	Ki [8] [nM]	Ki [9] [nM]	SMILES	other results
250	< 30	8	480	1000	< 30	16			S=c1[nH]nc(-c2ccccc2)n1CCSc1cccc2ccccc12	
1110		8	2220	830		2	15100	9660	Fc1ccc(CSCCn2c(-c3ccccc3)n[nH]c2=S)cc1	
	70				< 30				S=c1[nH]nc(Cc2ccc3ccccc3c2)n1CCSCc1ccccc1	inhibition (Bacteria [10]): < 30%; inhibition (Bacteria [11]): 23%; inhibition (Bacteria [12]): < 15%
600	63	2	180	1650	46	2			COc1ccc(O)c(-c2n[nH]c(=S)n2CCSCc2ccccc2)c1	
880		2	430	1290		1	11100	3630	O=[N+]([O-])c1ccc(CSCCn2c(-c3ccccc3)n[nH]c2=S)cc1	
	47				< 30				S=c1[nH]nc(-c2ccccc2)n1CCSc1nc2ccccc2s1	inhibition (Bacteria [16]): < 30%; inhibition (Bacteria [10]): 30%; inhibition (Bacteria [17]): 44%
210	56	4	1390	370		2	20300		O=C(O)C(CSCCn1c(-c2cccc(-c3ccccc3)c2)n[nH]c1=S)c1ccccc1 (stereo not drawn)	
1040	60		2240		< 30				S=c1[nH]nc(-c2ccc(OCc3ccccc3)cc2)n1CCSCc1ccccc1	inhibition (Bacteria [10]): < 30%
220		2	480	600		4	6000	35000	O=C(O)C(CSCCn1c(-c2ccccc2)n[nH]c1=S)c1ccccc1 (stereo not drawn)	IC50 (HeLa): > 250000 nM
540		1	1260	1570		1	11000	3350	S=c1[nH]nc(-c2ccccc2)n1CCSc1ccccc1	
2060	42	4	1020	3160	33	2			S=c1[nH]nc(-c2ccccc2)n1CCOCc1ccccc1	
	< 30						12900		FC(F)(F)c1cc(SCCn2c(-c3ccccc3)n[nH]c2=S)c2ccccc2n1	inhibition (Bacteria [16]): 37%; inhibition (Bacteria [10]): < 30%; inhibition (Bacteria [17]): < 30%
	60				< 30				S=c1[nH]nc(-c2ccc(-c3ccccc3)cc2)n1CCSCc1ccccc1	inhibition (Bacteria [10]): < 30%; inhibition (Bacteria [11]): < 15%; inhibition (Bacteria [12]): < 15%
1180		2	1330	940		1	12000	8670	Fc1ccc(CSCCn2c(-c3ccccc3)n[nH]c2=S)c(F)c1	
250	62	1	580	210		4	11900		O=[N+]([O-])c1ccc(O)c(CSCCn2c(-c3ccccc3)n[nH]c2=S)c1	IC50 at 24 h [13]: > 500000 nM; IC50 (A549): 125000 nM; IC50 (HeLa): > 250000 nM
